# In ChEMBL document CHEMBL3739379, “Anti-Candida activity and cytotoxicity of a large library of new N-substituted-1,3-thiazolidin-4-one derivatives” (Eur J Med Chem, 2016):
# Legend:
# Assay type in all cases: functional
# Enterobacter sp. = experiment: Antibacterial activity against Enterobacter sp. after 18 to 22 hrs by broth microdilution method
# Summary of the method: (§1)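 Broth microdilution per NCCLS in Mueller-Hinton II broth; isolates subcultured for purity. Compounds dissolved in DMSO, serial dilutions 256 to 0.5 µg/mL; inoculum 10^5/mL. Controls: organism without compound, medium only. Incubation 18 to 22 h at 35 °C. MIC is the lowest concentration giving complete growth inhibition, read by unaided eye.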
# Staphylococcus aureus = experiment: Antibacterial activity against Staphylococcus aureus after 18 to 22 hrs by broth microdilution method; summary of the method: as §1
# Pichia kudriavzevii = experiment: Antifungal activity against Candida krusei clinical isolate after 24 hrs by sabouraud dextrose broth based microdilution method
# Summary of the method: (§2)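 Clinical isolates identified by conventional methods and subcultured for purity. Broth microdilution per NCCLS in Sabouraud dextrose broth; compounds dissolved in DMSO and serially diluted; inoculum 10^3/mL. Controls: fungi without compound, medium only. Incubated 24 h at 37 °C. MIC is the lowest concentration with complete growth inhibition by unaided eye. Values are geometric means over isolates per species.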
# Candida tropicalis = experiment: Antifungal activity against Candida tropicalis clinical isolate after 24 hrs by sabouraud dextrose broth based microdilution method; summary of the method: as §2
# [1] = system: Staphylococcus haemolyticus; experiment: Antibacterial activity against Staphylococcus haemolyticus after 18 to 22 hrs by broth microdilution method; summary of the method: as §1
# Staphylococcus warneri = experiment: Antibacterial activity against Staphylococcus warneri after 18 to 22 hrs by broth microdilution method; summary of the method: as §1
# Nakaseomyces glabratus = experiment: Antifungal activity against Candida glabrata clinical isolate after 24 hrs by sabouraud dextrose broth based microdilution method; summary of the method: as §2
# Klebsiella oxytoca = experiment: Antibacterial activity against Klebsiella oxytoca after 18 to 22 hrs by broth microdilution method; summary of the method: as §1
# Candida parapsilosis = experiment: Antifungal activity against Candida parapsilosis clinical isolate after 24 hrs by sabouraud dextrose broth based microdilution method; details: Lodderomyces parapsilosis; summary of the method: as §2
# [Candida] sake = Antifungal activity against Candida sake clinical isolate after 24 hrs by sabouraud dextrose broth based microdilution method; details: Fermentozyma sake; summary of the method: as §2
# Proteus mirabilis = experiment: Antibacterial activity against Proteus mirabilis after 18 to 22 hrs by broth microdilution method; summary of the method: as §1
# Enterococcus faecalis = experiment: Antibacterial activity against […] faecalis after 18 to 22 hrs by broth microdilution method; summary of the method: as §1
# Escherichia coli = experiment: Antibacterial activity against Escherichia coli at after 18 to 22 hrs by broth microdilution method; summary of the method: as §1
# Candida albicans = experiment: Antifungal activity against Candida albicans clinical isolate after 24 hrs by sabouraud dextrose broth based microdilution method; summary of the method: as §2
MIC (Enterobacter sp.),MIC (Staphylococcus aureus),MIC (Pichia kudriavzevii),MIC (Candida tropicalis),MIC (Staphylococcus warneri),MIC (Nakaseomyces glabratus),MIC (Klebsiella oxytoca),MIC (Candida parapsilosis),MIC ([Candida] sake),MIC (Proteus mirabilis),MIC (Enterococcus faecalis),MIC (Escherichia coli),MIC (Candida albicans),Structure (SMILES),MIC [1]
> 256 µg/mL,> 256 µg/mL,2 µg/mL,2 µg/mL,> 256 µg/mL,32 µg/mL,> 256 µg/mL,8 µg/mL,2 µg/mL,> 256 µg/mL,> 256 µg/mL,> 256 µg/mL,4 µg/mL,CC1CCC/C1=N\N=C1/SCC(=O)N1Cc1cccc2ccccc12 (centres undefined),> 256 µg/mL
> 256 µg/mL,> 256 µg/mL,16 µg/mL,8 µg/mL,> 256 µg/mL,32 µg/mL,> 256 µg/mL,8 µg/mL,32 µg/mL,> 256 µg/mL,> 256 µg/mL,> 256 µg/mL,2 µg/mL,O=C1CS/C(=N\N=C2CCCCC2)N1Cc1cccc2ccccc12,> 256 µg/mL
> 256 µg/mL,> 256 µg/mL,2 µg/mL,8 µg/mL,> 256 µg/mL,2 µg/mL,> 256 µg/mL,2 µg/mL,2 µg/mL,> 256 µg/mL,> 256 µg/mL,> 256 µg/mL,2 µg/mL,C=CCC/C(C)=N/N=C1\SCC(=O)N1Cc1cccc2ccccc12,> 256 µg/mL
> 256 µg/mL,> 256 µg/mL,2 µg/mL,64 µg/mL,> 256 µg/mL,8 µg/mL,> 256 µg/mL,2 µg/mL,2 µg/mL,> 256 µg/mL,> 256 µg/mL,> 256 µg/mL,4 µg/mL,CCCCC/C(C)=N/N=C1\SCC(=O)N1Cc1cccc2ccccc12,> 256 µg/mL
> 256 µg/mL,> 256 µg/mL,2 µg/mL,64 µg/mL,> 256 µg/mL,2 µg/mL,> 256 µg/mL,2 µg/mL,16 µg/mL,> 256 µg/mL,> 256 µg/mL,> 256 µg/mL,2 µg/mL,CCC/C(C)=N/N=C1\SCC(=O)N1Cc1cccc2ccccc12,> 256 µg/mL
> 256 µg/mL,> 256 µg/mL,16 µg/mL,2 µg/mL,> 256 µg/mL,16 µg/mL,> 256 µg/mL,16 µg/mL,2 µg/mL,> 256 µg/mL,> 256 µg/mL,> 256 µg/mL,2 µg/mL,CCC(CC)=N/N=C1\SCC(=O)N1Cc1cccc2ccccc12,> 256 µg/mL

# Continued, compound first:
Structure (SMILES),MIC (Enterobacter sp.),MIC (Staphylococcus aureus),MIC (Pichia kudriavzevii),MIC (Candida tropicalis),MIC (Staphylococcus warneri),MIC (Nakaseomyces glabratus),MIC (Klebsiella oxytoca),MIC (Candida parapsilosis),MIC ([Candida] sake),MIC (Proteus mirabilis),MIC (Enterococcus faecalis),MIC (Escherichia coli),MIC (Candida albicans),MIC [1]
CCC/C(C)=N/N=C1\SCC(=O)N1Cc1ccc([N+](=O)[O-])cc1,> 256 µg/mL,> 256 µg/mL,16 µg/mL,64 µg/mL,> 256 µg/mL,2 µg/mL,> 256 µg/mL,16 µg/mL,8 µg/mL,> 256 µg/mL,> 256 µg/mL,> 256 µg/mL,2 µg/mL,> 256 µg/mL
CC(C)=N/N=C1\SCC(=O)N1Cc1ccc([N+](=O)[O-])cc1,> 256 µg/mL,> 256 µg/mL,2 µg/mL,2 µg/mL,> 256 µg/mL,4 µg/mL,> 256 µg/mL,2 µg/mL,2 µg/mL,> 256 µg/mL,> 256 µg/mL,> 256 µg/mL,4 µg/mL,> 256 µg/mL
O=C1c2ccccc2C(=O)N1CN1C(=O)CS/C1=N\N=C1CCCC1,> 256 µg/mL,> 256 µg/mL,16 µg/mL,8 µg/mL,> 256 µg/mL,16 µg/mL,> 256 µg/mL,64 µg/mL,256 µg/mL,> 256 µg/mL,> 256 µg/mL,> 256 µg/mL,2 µg/mL,> 256 µg/mL
C=CCC/C(C)=N/N=C1\SCC(=O)N1Cc1ccc([N+](=O)[O-])cc1,> 256 µg/mL,> 256 µg/mL,32 µg/mL,8 µg/mL,> 256 µg/mL,8 µg/mL,> 256 µg/mL,32 µg/mL,8 µg/mL,> 256 µg/mL,> 256 µg/mL,> 256 µg/mL,4 µg/mL,> 256 µg/mL
CC/C(C)=N/N=C1\SCC(=O)N1Cc1ccc([N+](=O)[O-])cc1,> 256 µg/mL,> 256 µg/mL,2 µg/mL,128 µg/mL,> 256 µg/mL,2 µg/mL,> 256 µg/mL,2 µg/mL,8 µg/mL,> 256 µg/mL,> 256 µg/mL,> 256 µg/mL,2 µg/mL,> 256 µg/mL
